Bioassay records deposited in PubChem by The Scripps Research Institute Molecular Screening Center.
EphB4 antag: EphB4-ephrin-B2 interaction antagonists, primary screen, biochemical, TNYL-RAW peptide probe, fluorescence polarization | inhibition, % at 7 µM | 97,000 compounds, 0.15% hits | EphB4 LBD / TNYL-RAW-Alexa532 peptide | AID 720, 2007;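 active = inhibition above the screen-wide mean inhibition plus 3 SD, cut at about 15% in these data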;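 also: 0% = DMSO wells and 100% = excess unlabeled TNYL-RAW peptide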
S1P2 ag: S1P2 receptor agonists, primary screen, cell-based. S1P2-expressing cell line, agonist reporter read-out. activation, % at 4.5 µM. 97,000 compounds, 0.46% hits. AID 729, 2007; in the data active = activation above about 16%;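 also: 0% = vehicle low control and 100% = maximal reference agonist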
Target sequence (O95136 whole entry, looked up): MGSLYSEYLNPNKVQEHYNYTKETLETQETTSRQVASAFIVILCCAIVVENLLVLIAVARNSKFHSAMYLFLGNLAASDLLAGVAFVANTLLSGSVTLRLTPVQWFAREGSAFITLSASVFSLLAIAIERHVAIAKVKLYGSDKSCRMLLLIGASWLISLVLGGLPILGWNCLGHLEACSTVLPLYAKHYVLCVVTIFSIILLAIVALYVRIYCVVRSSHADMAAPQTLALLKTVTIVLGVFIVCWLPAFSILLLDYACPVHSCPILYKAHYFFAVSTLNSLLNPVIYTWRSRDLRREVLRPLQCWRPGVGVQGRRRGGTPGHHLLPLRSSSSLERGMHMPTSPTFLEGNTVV
HIV Rev-RRE inh: HIV-1 Rev-RRE binding inhibitors, primary screen, biochemical, FRET, protein-RNA interaction | P05866 | Rev peptide-RRE RNA binding | inhibition, % at 8 µM | 97,000 compounds, 0.79% hits | AID 704, 2007;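 active = inhibition above the screen-wide mean plus 3 SD, cut at about 35% in these data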;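 also: 0% = median DMSO wells and 100% = median Neomycin B control wells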
Target sequence (P05866 whole entry, looked up): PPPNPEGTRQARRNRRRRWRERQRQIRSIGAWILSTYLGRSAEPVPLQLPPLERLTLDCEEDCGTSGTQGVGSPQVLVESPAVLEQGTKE
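assay system = Cy5-tagged RRE RNA duplex with fluorescein-tagged Rev peptide | incubation = 5 + 15 min at 25 °C | also added = labelled Rev peptide | measure = % inhibition of FRET ratio versus controls | benchmarks = DMSO wells as 0% and neomycin B wells as 100% inhibition | measured by = FRET fluorescence readout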
S1P2 blocker: human S1P2 receptor antagonists, primary screen, cell-based. cell-based S1P2 antagonist assay, inhibition at 5 uM. inhibition, % at 5 µM. 97,000 compounds, 0.21% hits; in the data active = inhibition above about 45%;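 also: CRE beta-lactamase reporter cells expressing human S1P2 stimulated with S1P; 0% = agonist at EC80 alone and 100% = agonist plus reference antagonist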
GALR2 ag: GALR2 receptor agonists, primary screen, cell-based; Galanin receptor type 2 (Homo sapiens), O43603; activation, % (test concentration not listed); GALR2-expressing cells, agonist activation read-out; AID 803, 2007; 140,000 compounds, 0.48% hits; in the data active = activation above about 5%, passing the limit was not always enough;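 also: 0% = vehicle buffer wells and 100% = reference agonist at full effect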
GALR2 blocker: GALR2 antagonists in receptor-expressing cells, primary screen. AID 828, 2007. inhibition, % at 4 µM. 140,000 compounds, 0.39% hits. Galanin receptor type 2 (Homo sapiens), O43603. antagonist mode; in the data active = inhibition above about 27%;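 also: cells stimulated with galanin 1-16 at roughly its EC80; 0% = agonist challenge control and 100% = basal control without agonist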
* hit, by the source's call; i = inactive; x = no result shown; [ ] = another dose, or the depositor's remark. The list is not random: actives were taken first. Their share in the collection is about 1.7%.

SMILES | EphB4 antag | S1P2 ag | HIV Rev-RRE inh | S1P2 blocker | GALR2 ag | GALR2 blocker
COc1ccc(NC(=O)CCCn2c(=O)c3sccc3n(Cc3ccc(C)cc3C)c2=O)cc1 | x | x | x | x | 0 | 3
COc1cccc(C2CN(c3ccc(F)cc3F)N=C2c2cccs2)c1OC (stereo not drawn) | -10 | 44* | 8 | -50 | 41* | -10
Cc1ccccc1CS(=O)(=O)c1cnc2ccccc2n1 | -3 | -1 | 10 | -10 | -1 | -1
C=CCCCCc1nc2ccccc2c(=O)n1N | x | x | x | x | 0 | 0
CCOC(=O)c1ccc(NC(=S)NCC(O)c2ccccc2)cc1 (stereo not drawn) | 17* | -2 | -5 | -9 | -1 | -6
Cc1ccc(/C=N/N2C(=O)c3ccccc3NC2c2ccc(C)cc2)cc1 (stereo not drawn) | x | x | x | x | 0 | -13
CCc1nnc(NC(=O)CCC(=O)N2CCN(c3ccccn3)CC2)s1 | 6 | -2 | 0 | 19 | -2 | 3
CCc1ccc2nc(Nc3nc(COC)cc(=O)[nH]3)nc(C)c2c1 | -3 | 19* | 18 | -19 | -1 | -2
O=C(O)CCCNc1cc(N2CCC3(CC2)OCCO3)c2noc3c2c1C(=O)c1ccccc1-3 | 2 | 3 | 122*[fluorescence artefact?] | -30 | -2 | -6
Cc1noc(C)c1C(=O)NCCc1ccc(Cl)cc1 | -6 | -6 | 95*[fluorescence artefact?] | 17 | 1 | -10
CCOC(=O)CC(=O)CSc1nc(C)cc(C)c1C#N | -4 | -5 | 3 | -3 | 7.2* | 5
Cc1ccc(-c2nnc(-c3ccncc3)n2-c2ccc(C)cc2)cc1 | 0 | -7 | 3 | 17 | -2 | 5
COc1ccc(N=Cc2c(O)[nH]c3ccccc23)cc1 | -4 | -7 | -1 | -3 | -2 | 10
CC(C)NC(=S)NCc1cccnc1 | x | x | x | x | 0 | 4
CCOC(=O)C1=C(O)/C(=C/c2cc(OC)c(O)c(OC)c2)SC1=Nc1ccc(OC)cc1 | x | x | x | x | 7.3* | 6
CCS(=O)(=O)N1CCC(C(=O)c2ccc(Cl)cc2)CC1 | 1 | -3 | 2 | -23 | -3 | 7
O=c1cc(CNCCCO)c2ccccc2[nH]1 | -6 | 23* | 3 | -8 | 0 | -1
COc1ccc(/C=N/NC(=O)c2cccc(NC(=O)c3ccccc3)c2)c(C(=O)O)c1OC | x | x | x | x | -1 | 6
CCOC(=O)C1=C(O)/C(=C/c2ccc(OCC(=O)O)c(OC)c2)SC1=Nc1ccc(OCC)cc1 | x | x | x | x | 0 | 9
CCn1c(O)c(/C=N/N=C/c2ccccc2)c2ccc(C3=NNC(=O)CC3)cc21 | 1 | 0 | 57* | 12 | -1 | 4
CC1CCCCN1c1cc(C#N)c(C#N)cc1[N+](=O)[O-] (stereo not drawn) | -6 | -6 | -2 | 1 | 0 | -7
COc1cccc(NC(=O)N(C2CCCCC2)C(C)c2cccs2)c1 (stereo not drawn) | 0 | 0 | 6 | 0 | -2 | 5
CCOc1cc(/C=C2\C(=O)N(c3nc(-c4ccc(Br)cc4)cs3)N=C2c2ccccc2)ccc1O | 6 | -2 | 58* | 8 | 0 | -6
CCOc1ccc(NC(=O)C(=O)N/N=C\c2ccc(CNS(=O)(=O)c3ccccc3)o2)cc1 | x | x | x | x | 5.7* | 11
CCOC(=O)NC(=O)CSc1nc(C)cc(C(F)(F)F)c1C#N | -6 | -5 | 42* | -11 | -1 | 3
SMILES | EphB4 antag | S1P2 ag | HIV Rev-RRE inh | S1P2 blocker | GALR2 ag | GALR2 blocker
Cc1ccccc1-n1c(SCc2c(C)noc2C)nnc1-c1cccnc1 | 4 | -3 | 55* | -13 | -4 | 0
O=C1C(CCS(=O)c2ccccc2)C(=O)N(c2ccccc2)N1c1ccccc1 (stereo not drawn) | x | x | x | x | 0 | 8
O=C(/C=C/c1ccccc1)c1cc(Br)ccc(=O)c1O | 9 | 0 | 46* | 14 | -3 | 4
COc1ccc2cc(/C=N/NC(=O)CN(c3ccccc3)S(=O)(=O)c3ccccc3)c(Cl)nc2c1 | x | x | x | x | 6.5* | -2
O=c1ccn(-c2cccc(C(F)(F)F)c2)nc1-c1ccn(-c2ccccc2F)n1 | 3 | 19* | 3 | -29 | -2 | -10
CN1C(=O)/C(=C/c2cn(CC(=O)N3CCCCC3)c3ccccc23)c2ccccc21 | 9 | -5 | 11 | -20 | -1 | 1
COc1ccc(Nc2ccc3c(c2)=NC2(CCCCC2)[N+]=3[O-])cc1 | -4 | -4 | -4 | 25 | -2 | 8
COc1ccnc(CSC(N)=Nc2cccc(C(F)(F)F)c2)c1 | x | x | x | x | -1 | 7
CC(=O)c1nn(-c2cccc(Br)c2)cc1C(=O)c1ccc(Cl)cc1 | x | x | x | x | 7.5* | -10
CC(=O)c1cc(NC(=O)c2ccc(C)cc2)c(=O)oc1/C=C/N(C)C | 0 | -9 | 122*[fluorescence artefact?] | 3 | -3 | -11
Cc1ccc(C)c(N(CC(=O)N/N=C/c2ccc(-c3ccc([N+](=O)[O-])cc3)o2)S(=O)(=O)c2ccccc2)c1 | -7 | -15 | 33 | 67* | -4 | 14
Nc1nnc(-c2cc3ccccc3oc2=O)s1 | -1 | -8 | 7 | 7 | -3 | 17
CCCCCCOC(=O)C(C#N)c1nc2ccccc2nc1N1CCCCC1 (stereo not drawn) | 1 | -2 | 18 | -2 | -2 | 6
COC(=O)c1cn(CC(=O)NC2CCCCCC2)c2ccccc12 | 2 | -12 | 7 | -7 | -2 | 0
O=C1CC(c2ccccc2)Cc2nc3ncnn3cc21 (stereo not drawn) | 2 | -3 | 9 | -4 | 0 | -11
COC(=O)C1=C(C)Nc2sc(C(N)=O)c(N)c2C1c1ccncc1 (stereo not drawn) | x | x | x | x | 0 | -1
Cc1cc(=O)oc2cc3c(cc12)OCCN3 | -8 | 46* | 5 | -39 | 10* | -5
COC(=O)c1ccc(NC(=O)CN2CCN(c3cccc(Cl)c3)CC2)cc1 | 17* | -6 | 13 | 12 | -1 | -12
COC(=O)CN1C(=O)S/C(=C/c2cc(C)n(C)c2C)C1=O | -9 | -1 | -2 | -26 | -1 | 2
COc1ccc2nc(N3CCCC3)c(C#N)cc2c1 | 7 | -4 | 47* | 15 | 0 | 2
Cc1cc(/C=C(\C#N)c2nc3ccccc3[nH]2)c(C)n1C | x | x | x | x | 1 | 12
CC[n+]1c(/C=C/C=C/N(C(C)=O)c2ccccc2)sc2ccccc21 | -23 | -2 | 129*[fluorescence artefact?] | 10 | -1 | -1
CN1C2C=C3C(C#N)=C(N)C(C#N)(C#N)[C@H](c4c(F)cccc4F)[C@H]3C1CC2 (stereo partly drawn) | -1 | -8 | 6 | -2 | -1 | 12
CC(C)c1ccc(C2C(C#N)=C(N)N3C(=C2C#N)Sc2ccccc23)cc1 (stereo not drawn) | 5 | 13 | 56* | 29 | 0 | -21
Cc1c(NC(=O)c2nn3c(c2Br)NC(c2ccccc2)CC3C(F)(F)F)c(=O)n(-c2ccccc2)n1C (stereo not drawn) | x | x | x | x | -1 | 14
CCCCN(C)C(=O)CCC(=O)NNc1nc2ccccc2c2nc(C)nn12 | x | x | x | x | 0 | 8
CCc1ccc(N(C(=O)c2snc(C(N)=O)c2N)C(C(=O)NCCC(C)C)c2c[nH]c3ccccc23)cc1 (stereo not drawn) | -8 | -3 | 7 | -14 | 0 | -15
